Screens as filed in PubChem BioAssay.
Hits are enriched below; roughly 1.8% of the tested compounds scored in any of these assays.
CHRM5 antagonist – antagonists of human muscarinic M5 receptor (CHRM5); P08912; CHO-hM5 cells, Fluo-8 calcium fluorescence, ACh EC80; inhibition, % at 3 µM; 0.59% of 360,000 active; AID 624040;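 active = inhibition above a per-plate cutoff, the mean of that plate's test compounds plus 3 SD, cut at about 27% in these data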;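 note: 0% = acetylcholine EC80 with DMSO and 100% = DMSO without agonist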
CHRM5 PAM – potentiates acetylcholine response at human M5 receptor; P08912; CHO-K1 hM5, Fluo-8 calcium, ACh EC20 PAM; 0% = ACh EC20, 100% = ACh EC100; activation, % at 3 µM; 0.3% of 360,000 active;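 active = activation above the run cutoff, the mean activation of all test compounds plus 3 SD, cut at about 18% in these data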
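System: CHO-K1 cell line with stable human muscarinic M5 receptor expression | Also added: EC20 acetylcholine as agonist stimulus | Compound: One concentration, 3 µM final (nominal) | Timing: Fluo-8 loading 80 min at 37 °C plus 30 min room temperature | Measured by: Fluo-8 calcium dye fluorescence, kinetic read | Read-out basis: % activation, ACh-normalized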
M5 ag – CHRM5 agonism in calcium assay; activation, % at 3 µM; P08912; CHO-K1 hM5 cells, Fluo-8 calcium fluorescence; 0% DMSO wells, 100% maximal acetylcholine response; AID 624037; 0.19% of 360,000 active;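 active = activation above the run's mean over test compounds plus 3 SD, cut at about 23% in these data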;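 note: signal is peak over basal fluorescence ratio across the kinetic read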
CHRM4 antagonist – CHRM4 antagonism in calcium assay; CHO-hM4 cells, ACh EC80, Fluo-8 calcium fluorescence; inhibition, % at 3 µM; 0.73% of 360,000 active; AID 624125;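 active = inhibition above its plate's cutoff, the mean inhibition of sample wells plus 3 SD, cut at about 27% in these data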;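 note: 0% = acetylcholine EC80 with DMSO and 100% = DMSO without agonist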
Target sequence (P08173 whole entry, looked up): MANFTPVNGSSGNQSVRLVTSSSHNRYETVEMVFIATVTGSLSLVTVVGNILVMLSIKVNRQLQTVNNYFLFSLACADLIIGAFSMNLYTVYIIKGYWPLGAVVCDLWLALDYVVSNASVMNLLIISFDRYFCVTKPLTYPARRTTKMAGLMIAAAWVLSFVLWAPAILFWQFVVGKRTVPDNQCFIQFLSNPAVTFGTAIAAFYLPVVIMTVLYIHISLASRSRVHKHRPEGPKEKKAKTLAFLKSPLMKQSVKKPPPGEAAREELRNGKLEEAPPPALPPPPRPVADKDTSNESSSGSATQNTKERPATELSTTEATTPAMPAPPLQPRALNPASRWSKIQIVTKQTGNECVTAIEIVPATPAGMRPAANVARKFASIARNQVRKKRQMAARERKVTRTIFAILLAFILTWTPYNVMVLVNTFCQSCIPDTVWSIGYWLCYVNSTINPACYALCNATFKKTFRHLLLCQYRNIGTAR
CHRM4 agonist – agonists of human muscarinic M4 receptor (CHRM4); P08173; CHO-K1 hM4/Gqi5, Fluo-8 calcium fluorescence; vehicle 0%, full acetylcholine response 100%; activation, % at 3 µM; 0.14% of 360,000 active; AID 624127;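 active = activation above the run mean over all test wells plus 3 SD, cut at about 32% in these data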;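 note: peak over basal fluorescence ratio per well then scaled between controls; 0% = DMSO wells and 100% = acetylcholine at EC100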
CHRM4 PAM – potentiates acetylcholine response at human M4 receptor | P08173 | CHO-K1 hM4/Gqi5, Fluo-8 calcium fluorescence, ACh EC20; 0% = ACh EC20, 100% = maximal ACh | activation, % at 3 µM | 0.4% of 360,000 active;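 active = activation above its plate's cutoff, the mean activation of sample wells plus 3 SD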
* hit, by the source's call; ! = not confirmed by another sample.

SMILES | CHRM5 antagonist | CHRM5 PAM | M5 ag | CHRM4 antagonist | CHRM4 agonist | CHRM4 PAM
COCCN1C(=O)C(CC(=O)Nc2ccc(C(C)=O)cc2)SC1=Nc1ccccc1 (centres undefined) | 29*! | -12 | -1 | 0 | 12 | -2
O=S(=O)(c1cc(Br)ccc1Br)N1CCCCCC1 | 1 | -1 | -4 | -39 | -3 | 2
CCC(C(=O)NCc1cccs1)n1nc(C)n2c(cc3occc32)c1=O (centres undefined) | -29 | 26* | 1 | -5 | 1 | 13
CC(NC(=O)C1CCN(C(=O)c2ccc(F)cc2)CC1)c1ccc(-n2ccnc2)cc1 (centres undefined) | 10 | -1 | -8 | 17 | 1 | -11
Cn1c(SCc2ccccc2)nc2ccsc2c1=O | 30* | -21 | 3 | 14 | 15 | -15
CN(CC(=O)Nc1ccccc1Cl)C(=O)COC(=O)Cc1ccc(F)cc1 | -14 | 2 | 1 | 2 | 2 | 0
Cc1ccc2c(c1)C(=O)C(=O)N2Cc1ccc(Br)cc1 | 17 | 0 | 31* | -1 | 16 | 2
Cc1ccc(S(=O)(=O)N(C)C)cc1NC(=O)C1CCCCN1S(=O)(=O)c1ccccc1 (centres undefined) | 3 | -5 | -6 | -3 | 1 | 24*
Nc1c(C(=O)N2CCOCC2)sc2nc3c(cc12)CCC3 | -5 | 0 | 0 | 35* | 2 | 15
O=c1cc(C(Cl)(Cl)Cl)oc2c1ccc1ccccc12 | -5 | 0 | -7 | -6 | 0 | 11
Fc1ccccc1CNC(=S)Nc1cccc(C(F)(F)F)c1 | 27* | -20 | 6 | 9 | 14 | -23
COc1ccc(Cc2nnc(NC(=O)CSc3ccc(C)cc3)s2)cc1OC | -3 | -5 | 74* | -6 | 95* | 1
CCOC(=O)[C@]12CCCC=C1N(CCC1=CCCCC1)C(=O)[C@H](CC(=O)NCc1cccs1)C2 | 7 | -8 | -1 | -13 | 8 | -1
COc1ccc(Oc2c(C)oc3c(CN(C)C)c(O)ccc3c2=O)cc1 | 2 | -16 | -8 | 44* | 1 | -17
c1ccc(-c2nc3c4ccccc4ccn3c2Cc2ccsc2)cc1 | 5 | -4 | 0 | -5 | -1 | 0
CC1CCCC(NC(=O)CSc2nnc(C(F)(F)F)n2C)C1C (centres undefined) | 2 | 1 | 3 | 0 | 2 | 3
COc1ccc(C2=Nn3c(nnc3-c3ccccc3F)SC2)cc1OC1CCCC1 | 12 | -32 | -10 | 29* | 6 | -9
CC(=O)c1cccc(NC(=O)c2cccc(S(=O)(=O)N3CCOCC3)c2)c1 | 5 | -2 | -1 | 5 | 3 | -1
COc1cccc(C(=O)N/N=C2/SCC(=O)N2CCc2ccc(OC)c(OC)c2)c1 | -4 | -3 | 2 | 8 | 4 | -5
CC(=O)Nc1c(O)nc(SCC(=O)N2CCCCC2)[nH]c1=O | -3 | 5 | 1 | -7 | 1 | 23*
CC(C)CNC(=O)C1(C)CCN1C(=O)c1ccc(C(C)(C)C)cc1 (centres undefined) | -10 | -2 | 6 | -25 | 7 | 1
COC(=O)c1ccc(CN2CCCC(CCC(=O)NCc3ccc(C)o3)C2)cc1 (centres undefined) | 8 | 1 | -11 | 59* | 0 | -20
COc1cccc2c1C(=O)c1c(O)c3c(c(O)c1C2=O)CC(O)(C(C)=O)CC3OC1CC(N(C)C)C(O)C(C)O1 (centres undefined) | 7 | -1 | 19 | 14 | 7 | -2
O=C(Cc1ccccc1)NS(=O)(=O)c1ccccc1 | -4 | 2 | 3 | 9 | 0 | -3
Cn1nc(C2CC2)cc1NC(=O)C1(C)CCN1C(=O)CC(c1ccccc1)c1ccccc1 (centres undefined) | -8 | -4 | -3 | -17 | 0 | 3
SMILES | CHRM5 antagonist | CHRM5 PAM | M5 ag | CHRM4 antagonist | CHRM4 agonist | CHRM4 PAM
CC(=O)Nc1ccc(OCC(O)Cn2c3ccccc3c3ccccc32)cc1 (centres undefined) | -2 | 0 | 3 | 0 | 11 | 16
Cc1ccc(-c2noc(-c3ccno3)n2)cc1 | 8 | -9 | -5 | -1 | 1 | 31*
COc1cc(C(=O)COC(=O)c2cc([N+](=O)[O-])ccc2N2CCOCC2)ccc1OC(F)F | 7 | -9 | -6 | 28* | 2 | -4
CC[C@]12c3[nH]c4ccc(OC)cc4c3CCN1C(=O)C(CC(=O)NCc1ccc(OC)c(OC)c1)C[C@@H]2C(=O)N1CCN(C(=O)C2CC2)CC1 (some centres undefined) | -13 | 3 | 1 | 29* | -1 | -12
CC(C)(C#CC(O)(c1ccccc1)c1ccccc1)N1CCCCC1 | 42* | -30 | -19 | 47* | 1 | -16
CN(C(=O)COC(=O)c1nc(Cl)ccc1Cl)c1ccccc1 | 7 | 0 | -1 | -9 | 3 | 5
CC(C)(C)C(=O)Nc1ccc2c(c1)OCCOCCOc1cc(NC(=O)C(C)(C)C)ccc1OCCOCCO2 | -18 | 0 | 2 | 1 | 1 | -7
CC(C)C[C@@H](NC(=O)C1CCC(CNC(=O)[C@H](Cc2ccccc2)NC(=O)OC(C)(C)C)CC1)C(=O)O (some centres undefined) | -2 | 6 | 0 | 7 | 0 | 0
CN(Cc1ccc(Cl)c(Cl)c1)C(C(=O)NCc1ccccc1)c1ccc(C(F)(F)F)cc1 (centres undefined) | -1 | -19 | -5 | 22 | 3 | -17
O=C(CNC(=O)c1ccc(F)cc1)N/N=C/c1cn[nH]c1-c1ccccc1 | -9 | 1 | -1 | 2 | 1 | 11
NCCCCCc1nnc(SCc2ccc(Cl)c(Cl)c2)o1 | 36* | -19 | -7 | 67* | 3 | -31
COc1ccc(NC(=O)CSc2nnc(NC(=O)c3ccc(S(=O)(=O)N4CCOCC4)cc3)s2)cc1 | 15 | 23* | 7 | 23 | 1 | 5
Cc1c(NC(=O)Nc2ccc(Cl)c(Cl)c2)c(=O)n(-c2ccccc2)n1C | 30* | -15 | 0 | 10 | 12 | 0
O=C(COC(=O)c1cc([N+](=O)[O-])ccc1NCCO)Nc1cccnc1Cl | 10 | -9 | 4 | 0 | 3 | -2
CN1CCN(C(=O)C2=C[C@@H](c3coc4ccccc4c3=O)C[C@@H](OCCCCO)O2)CC1 | -3 | -9 | -1 | 3 | 2 | 24*
O=C(NCc1ccccc1)C(c1ccc(-c2ccccc2)cc1)n1c(=O)c(-c2ccco2)nc2ccccc21 (centres undefined) | -2 | 13 | 5 | 0 | 2 | 6
Cc1ccc(NC(=O)C2CCN(S(C)(=O)=O)CC2)cc1Cl | 0 | -4 | 2 | -2 | 3 | -4
CN1C(=O)/C(=C/c2ccccc2OCc2ccc(F)cc2)N(C)C1=S | 77* | -20 | -7 | 97* | -1 | -38
